Experimental data published in ChEMBL document CHEMBL1165965, “Synthesis and structure-activity relationships of 1,2,3,4-tetrahydropyrido[2,3-b]pyrazines as potent and selective inhibitors of the anaplastic lymphoma kinase” (Bioorg Med Chem, 2010).

Experiments:
[1] = biological target: BDNF/NT-3 growth factors receptor (Homo sapiens) (UniProt Q16620); assay: Inhibition of TRKB at 1 uM
Outline: (§1)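 Single-concentration screen on the Ambit KINOMEscan platform, run against a panel of 250–400 kinases. Per-kinase inhibition was also summarized as S(90), the fraction of kinases inhibited by more than 90%.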

[2] = biological target: ALK tyrosine kinase receptor (Homo sapiens, UniProt Q9UM73); assay: Inhibition of ALK at 1 uM
Sequence of ALK tyrosine kinase receptor (Q9UM73 19-1620 limits assumed): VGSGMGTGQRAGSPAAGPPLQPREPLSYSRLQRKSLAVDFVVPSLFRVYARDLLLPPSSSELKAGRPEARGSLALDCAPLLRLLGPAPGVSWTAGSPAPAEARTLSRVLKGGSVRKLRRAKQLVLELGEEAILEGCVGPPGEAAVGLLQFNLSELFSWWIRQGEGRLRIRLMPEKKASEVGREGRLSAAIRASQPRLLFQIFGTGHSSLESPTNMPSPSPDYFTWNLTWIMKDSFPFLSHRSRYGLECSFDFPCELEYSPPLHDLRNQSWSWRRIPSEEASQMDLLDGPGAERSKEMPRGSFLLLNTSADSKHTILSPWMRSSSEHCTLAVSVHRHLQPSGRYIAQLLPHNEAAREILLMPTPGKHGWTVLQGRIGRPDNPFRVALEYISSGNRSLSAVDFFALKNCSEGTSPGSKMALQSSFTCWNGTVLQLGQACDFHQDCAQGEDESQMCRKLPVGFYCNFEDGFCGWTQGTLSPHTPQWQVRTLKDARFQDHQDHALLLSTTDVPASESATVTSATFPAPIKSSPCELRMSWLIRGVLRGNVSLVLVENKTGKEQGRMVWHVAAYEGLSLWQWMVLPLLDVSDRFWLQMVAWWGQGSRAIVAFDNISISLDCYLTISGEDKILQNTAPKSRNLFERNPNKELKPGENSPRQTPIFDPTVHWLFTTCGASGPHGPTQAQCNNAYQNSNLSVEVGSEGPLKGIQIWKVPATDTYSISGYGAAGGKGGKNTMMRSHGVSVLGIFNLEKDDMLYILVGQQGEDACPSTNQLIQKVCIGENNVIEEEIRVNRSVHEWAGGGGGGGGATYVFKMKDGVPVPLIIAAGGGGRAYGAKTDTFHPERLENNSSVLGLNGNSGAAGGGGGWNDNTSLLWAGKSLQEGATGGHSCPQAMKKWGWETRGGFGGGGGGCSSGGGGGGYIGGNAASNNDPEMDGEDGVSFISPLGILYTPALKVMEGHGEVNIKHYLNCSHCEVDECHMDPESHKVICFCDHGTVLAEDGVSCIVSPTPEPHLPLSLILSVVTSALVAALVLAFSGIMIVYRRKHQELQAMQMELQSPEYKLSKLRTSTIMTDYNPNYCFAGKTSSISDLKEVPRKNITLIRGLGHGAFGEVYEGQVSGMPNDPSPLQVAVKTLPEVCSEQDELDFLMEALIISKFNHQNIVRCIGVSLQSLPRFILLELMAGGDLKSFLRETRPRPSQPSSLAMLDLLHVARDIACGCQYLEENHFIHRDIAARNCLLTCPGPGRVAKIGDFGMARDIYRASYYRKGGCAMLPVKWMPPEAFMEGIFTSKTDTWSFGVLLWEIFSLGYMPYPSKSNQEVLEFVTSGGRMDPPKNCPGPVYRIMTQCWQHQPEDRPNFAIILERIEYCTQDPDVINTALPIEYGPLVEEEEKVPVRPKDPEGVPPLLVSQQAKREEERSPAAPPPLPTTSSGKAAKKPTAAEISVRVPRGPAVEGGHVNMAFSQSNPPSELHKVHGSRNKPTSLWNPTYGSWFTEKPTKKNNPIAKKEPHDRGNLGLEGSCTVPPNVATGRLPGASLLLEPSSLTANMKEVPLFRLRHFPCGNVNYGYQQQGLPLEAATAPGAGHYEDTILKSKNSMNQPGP

[3] = biological target: T1, Aurora kinase C (Homo sapiens) (UniProt Q9UQB9); assay: Inhibition of AURKC at 1 uM
T1 sequence (whole entry): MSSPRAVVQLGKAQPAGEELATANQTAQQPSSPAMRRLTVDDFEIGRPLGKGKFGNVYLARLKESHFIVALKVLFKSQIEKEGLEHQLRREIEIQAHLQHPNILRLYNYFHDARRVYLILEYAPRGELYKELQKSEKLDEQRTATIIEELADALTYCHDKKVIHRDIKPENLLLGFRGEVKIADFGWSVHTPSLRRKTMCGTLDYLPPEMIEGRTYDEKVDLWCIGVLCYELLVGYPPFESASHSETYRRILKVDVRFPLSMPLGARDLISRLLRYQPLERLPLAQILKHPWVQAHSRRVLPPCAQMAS
Outline: (§2)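 Ambit KINOMEscan screen at a single concentration across a 250–400 kinase panel, recorded as percent inhibition. Selectivity was expressed as S(90), the fraction of kinases inhibited >90%.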

[4] = biological target: Non-receptor tyrosine-protein kinase TYK2 (Homo sapiens) (UniProt P29597); assay: Inhibition of TYK2 JH2 pseudokinase domain at 1 uM
Sequence of Non-receptor tyrosine-protein kinase TYK2 (Homo sapiens) (P29597 whole entry, the tested form may be a part): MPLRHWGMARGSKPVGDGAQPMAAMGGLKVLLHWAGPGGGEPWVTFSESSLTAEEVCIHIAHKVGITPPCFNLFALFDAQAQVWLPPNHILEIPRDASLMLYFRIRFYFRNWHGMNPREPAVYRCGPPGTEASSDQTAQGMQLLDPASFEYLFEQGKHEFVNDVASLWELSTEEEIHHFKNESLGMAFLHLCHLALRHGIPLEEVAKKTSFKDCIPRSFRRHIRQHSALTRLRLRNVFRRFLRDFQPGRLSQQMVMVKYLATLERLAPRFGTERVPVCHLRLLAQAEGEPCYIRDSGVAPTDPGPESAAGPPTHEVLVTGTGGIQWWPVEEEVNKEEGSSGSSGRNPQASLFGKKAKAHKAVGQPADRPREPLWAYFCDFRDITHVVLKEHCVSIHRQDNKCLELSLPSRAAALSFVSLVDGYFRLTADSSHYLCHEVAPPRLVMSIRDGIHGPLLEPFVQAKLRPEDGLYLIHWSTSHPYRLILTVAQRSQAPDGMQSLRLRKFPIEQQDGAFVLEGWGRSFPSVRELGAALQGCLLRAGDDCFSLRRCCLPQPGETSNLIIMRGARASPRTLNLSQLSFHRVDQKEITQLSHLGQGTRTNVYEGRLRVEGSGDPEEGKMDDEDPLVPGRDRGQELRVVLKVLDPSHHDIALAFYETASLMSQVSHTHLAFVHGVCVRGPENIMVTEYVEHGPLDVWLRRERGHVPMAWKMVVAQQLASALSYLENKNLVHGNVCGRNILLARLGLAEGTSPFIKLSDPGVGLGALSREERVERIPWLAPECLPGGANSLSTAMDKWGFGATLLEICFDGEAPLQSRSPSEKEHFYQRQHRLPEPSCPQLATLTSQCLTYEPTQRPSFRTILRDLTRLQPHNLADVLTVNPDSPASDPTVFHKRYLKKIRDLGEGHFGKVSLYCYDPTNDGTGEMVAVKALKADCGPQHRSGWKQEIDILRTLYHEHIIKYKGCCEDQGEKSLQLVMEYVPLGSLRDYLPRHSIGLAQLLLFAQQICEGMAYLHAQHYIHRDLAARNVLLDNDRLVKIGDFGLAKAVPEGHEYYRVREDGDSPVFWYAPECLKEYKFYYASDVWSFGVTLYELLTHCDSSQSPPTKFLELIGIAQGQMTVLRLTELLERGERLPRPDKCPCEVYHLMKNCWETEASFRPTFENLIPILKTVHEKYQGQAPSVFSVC

[5] = biological target: T2, Myotonin-protein kinase (Homo sapiens) (UniProt Q09013); assay: Inhibition of DMPK at 1 uM
T2 sequence (whole entry): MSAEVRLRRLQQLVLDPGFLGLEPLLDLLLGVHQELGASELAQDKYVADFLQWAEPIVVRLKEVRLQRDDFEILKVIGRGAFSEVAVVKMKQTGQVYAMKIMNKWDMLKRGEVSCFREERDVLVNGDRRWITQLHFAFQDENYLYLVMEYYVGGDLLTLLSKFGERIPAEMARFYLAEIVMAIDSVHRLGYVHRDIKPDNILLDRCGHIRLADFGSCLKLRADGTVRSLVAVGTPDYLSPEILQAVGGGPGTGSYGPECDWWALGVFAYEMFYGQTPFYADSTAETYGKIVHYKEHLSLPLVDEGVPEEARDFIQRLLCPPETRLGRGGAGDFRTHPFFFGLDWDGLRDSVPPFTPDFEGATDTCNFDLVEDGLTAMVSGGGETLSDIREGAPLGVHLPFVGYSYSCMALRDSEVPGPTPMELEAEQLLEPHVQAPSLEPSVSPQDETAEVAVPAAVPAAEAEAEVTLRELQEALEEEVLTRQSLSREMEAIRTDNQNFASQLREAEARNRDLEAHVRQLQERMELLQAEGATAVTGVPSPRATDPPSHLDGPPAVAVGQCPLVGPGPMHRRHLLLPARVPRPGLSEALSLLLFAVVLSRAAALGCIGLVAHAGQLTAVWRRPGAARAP
Outline: (§3)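 Single-concentration screen using Ambit Bioscience KINOMEscan technology across a panel of 250–400 kinases. Per-kinase inhibition from this screen was summarized as S(90), the fraction of kinases inhibited by more than 90%.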

[6] = biological target: Serine/threonine-protein kinase PRP4 homolog (Homo sapiens) (UniProt Q13523); assay: Inhibition of PRP4 at 1 uM
[7] = biological target: Cyclin-dependent kinase 15 (Homo sapiens) (UniProt Q96Q40); assay: Inhibition of PFTAIRE2 at 1 uM
[8] = biological target: Mitogen-activated protein kinase 10 (Homo sapiens) (UniProt P53779); assay: Inhibition of JNK3 at 1 uM; outline: as §1
[9] = system: Proto-oncogene tyrosine-protein kinase receptor Ret (Homo sapiens), P07949 [V804L]; assay: Inhibition of RET V804L mutant at 1 uM
Sequence of Proto-oncogene tyrosine-protein kinase receptor Ret (Homo sapiens), P07949 [V804L] (P07949 whole entry V804L): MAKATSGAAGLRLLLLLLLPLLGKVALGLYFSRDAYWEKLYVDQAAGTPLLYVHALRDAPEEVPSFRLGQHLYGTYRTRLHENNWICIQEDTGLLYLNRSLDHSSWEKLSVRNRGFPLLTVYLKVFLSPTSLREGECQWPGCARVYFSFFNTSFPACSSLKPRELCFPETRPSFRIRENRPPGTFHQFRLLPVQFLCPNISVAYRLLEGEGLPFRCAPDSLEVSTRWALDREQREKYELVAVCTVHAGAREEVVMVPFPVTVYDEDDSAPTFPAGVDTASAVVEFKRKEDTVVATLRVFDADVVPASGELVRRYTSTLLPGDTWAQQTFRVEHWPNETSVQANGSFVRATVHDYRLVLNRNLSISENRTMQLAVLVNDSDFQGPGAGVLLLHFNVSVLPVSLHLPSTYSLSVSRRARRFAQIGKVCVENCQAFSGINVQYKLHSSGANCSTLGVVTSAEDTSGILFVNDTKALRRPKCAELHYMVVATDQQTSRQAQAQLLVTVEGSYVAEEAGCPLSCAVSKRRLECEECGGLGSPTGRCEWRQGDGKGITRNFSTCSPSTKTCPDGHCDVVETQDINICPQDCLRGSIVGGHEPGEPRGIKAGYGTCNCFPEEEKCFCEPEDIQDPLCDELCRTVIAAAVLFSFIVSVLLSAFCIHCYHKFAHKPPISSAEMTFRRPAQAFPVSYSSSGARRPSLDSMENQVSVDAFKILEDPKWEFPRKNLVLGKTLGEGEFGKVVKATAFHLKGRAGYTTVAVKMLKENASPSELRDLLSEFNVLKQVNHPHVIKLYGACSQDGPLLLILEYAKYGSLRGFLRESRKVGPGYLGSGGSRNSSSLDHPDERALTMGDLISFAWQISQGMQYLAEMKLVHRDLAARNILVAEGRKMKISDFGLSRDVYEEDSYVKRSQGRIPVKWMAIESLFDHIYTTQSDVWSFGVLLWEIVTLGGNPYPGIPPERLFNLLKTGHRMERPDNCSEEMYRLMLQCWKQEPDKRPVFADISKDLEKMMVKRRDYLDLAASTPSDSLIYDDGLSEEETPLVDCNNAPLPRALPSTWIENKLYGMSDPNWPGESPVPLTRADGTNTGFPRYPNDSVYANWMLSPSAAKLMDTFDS

[10] = biological target: Tyrosine-protein kinase Lyn (Homo sapiens) (UniProt P07948); assay: Inhibition of LYN at 1 uM; outline: as §1
Sequence of Tyrosine-protein kinase Lyn (Homo sapiens) (P07948 2-512 limits assumed): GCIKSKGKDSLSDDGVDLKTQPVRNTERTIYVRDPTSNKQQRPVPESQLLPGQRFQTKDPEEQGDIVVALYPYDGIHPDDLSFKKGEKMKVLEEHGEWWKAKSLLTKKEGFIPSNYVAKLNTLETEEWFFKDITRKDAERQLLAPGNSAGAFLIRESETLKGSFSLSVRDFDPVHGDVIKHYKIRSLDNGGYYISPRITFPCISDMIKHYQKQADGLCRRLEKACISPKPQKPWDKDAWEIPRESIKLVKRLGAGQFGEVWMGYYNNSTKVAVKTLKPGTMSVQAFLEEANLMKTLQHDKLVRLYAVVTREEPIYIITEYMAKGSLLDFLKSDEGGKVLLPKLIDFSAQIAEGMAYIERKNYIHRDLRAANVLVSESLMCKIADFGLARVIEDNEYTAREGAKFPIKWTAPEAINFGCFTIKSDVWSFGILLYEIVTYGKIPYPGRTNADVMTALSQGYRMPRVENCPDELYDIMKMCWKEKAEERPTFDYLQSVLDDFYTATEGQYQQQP

[11] = biological target: T3, Ephrin type-A receptor 3 (Homo sapiens) (UniProt P29320); assay: Inhibition of EPHA3 at 1 uM; outline: as §3
T3 sequence (whole entry): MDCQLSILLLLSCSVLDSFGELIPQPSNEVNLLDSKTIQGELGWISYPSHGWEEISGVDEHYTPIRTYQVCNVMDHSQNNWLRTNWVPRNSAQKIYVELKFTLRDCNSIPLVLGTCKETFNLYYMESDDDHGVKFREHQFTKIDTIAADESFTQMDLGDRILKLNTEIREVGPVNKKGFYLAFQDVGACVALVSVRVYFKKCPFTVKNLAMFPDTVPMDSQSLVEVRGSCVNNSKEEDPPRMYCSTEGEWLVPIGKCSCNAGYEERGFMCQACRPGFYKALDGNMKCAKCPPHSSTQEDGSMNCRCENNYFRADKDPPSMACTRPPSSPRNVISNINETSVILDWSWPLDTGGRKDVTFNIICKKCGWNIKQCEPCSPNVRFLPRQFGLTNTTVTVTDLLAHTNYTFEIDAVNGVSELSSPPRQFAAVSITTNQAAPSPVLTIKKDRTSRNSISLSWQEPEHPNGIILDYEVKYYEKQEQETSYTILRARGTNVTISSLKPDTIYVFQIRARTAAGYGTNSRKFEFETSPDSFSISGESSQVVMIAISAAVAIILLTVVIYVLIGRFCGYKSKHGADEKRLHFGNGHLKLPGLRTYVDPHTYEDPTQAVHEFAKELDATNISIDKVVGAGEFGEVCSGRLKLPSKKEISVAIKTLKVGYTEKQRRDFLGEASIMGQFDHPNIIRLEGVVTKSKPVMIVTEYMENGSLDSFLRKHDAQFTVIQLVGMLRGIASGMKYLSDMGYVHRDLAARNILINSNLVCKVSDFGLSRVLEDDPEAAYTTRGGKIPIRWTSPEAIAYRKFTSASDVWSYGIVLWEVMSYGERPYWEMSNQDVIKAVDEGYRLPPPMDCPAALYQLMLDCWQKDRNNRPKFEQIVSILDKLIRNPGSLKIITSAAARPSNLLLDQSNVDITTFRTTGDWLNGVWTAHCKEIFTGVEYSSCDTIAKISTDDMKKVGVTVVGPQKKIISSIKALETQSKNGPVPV

[12] = biological target: RAF proto-oncogene serine/threonine-protein kinase (Homo sapiens) (UniProt P04049); assay: Inhibition of RAF1 at 1 uM
Sequence of RAF proto-oncogene serine/threonine-protein kinase (Homo sapiens) (P04049 whole entry): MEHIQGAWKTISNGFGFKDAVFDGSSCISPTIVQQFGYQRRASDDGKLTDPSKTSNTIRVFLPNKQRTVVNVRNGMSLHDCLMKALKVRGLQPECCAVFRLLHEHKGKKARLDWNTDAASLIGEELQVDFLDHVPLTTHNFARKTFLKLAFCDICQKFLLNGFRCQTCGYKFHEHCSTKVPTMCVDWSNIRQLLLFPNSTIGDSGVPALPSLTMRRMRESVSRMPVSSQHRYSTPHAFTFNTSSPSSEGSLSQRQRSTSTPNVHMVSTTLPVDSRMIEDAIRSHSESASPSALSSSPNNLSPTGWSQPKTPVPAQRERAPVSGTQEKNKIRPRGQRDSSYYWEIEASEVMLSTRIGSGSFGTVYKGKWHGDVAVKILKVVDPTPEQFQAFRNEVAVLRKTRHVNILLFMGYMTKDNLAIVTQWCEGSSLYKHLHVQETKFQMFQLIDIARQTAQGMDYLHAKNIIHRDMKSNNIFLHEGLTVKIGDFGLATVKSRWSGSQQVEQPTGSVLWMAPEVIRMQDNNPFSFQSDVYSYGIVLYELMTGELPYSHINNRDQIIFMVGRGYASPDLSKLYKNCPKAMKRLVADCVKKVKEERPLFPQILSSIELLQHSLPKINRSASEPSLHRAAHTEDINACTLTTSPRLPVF

[13] = biological target: Fibroblast growth factor receptor 4 (Homo sapiens) (UniProt P22455); assay: Inhibition of FGFR4 at 1 uM; outline: as §1
[14] = biological target: Calcium/calmodulin-dependent protein kinase type II subunit alpha (Homo sapiens) (UniProt Q9UQM7); assay: Inhibition of CAMK2A at 1 uM; outline: as §2
[15] = system: Tyrosine-protein kinase ABL1 (Homo sapiens), P00519 [F317L]; assay: Inhibition of ABL1 F317L mutant at 1 uM

Compound | inhibition [1] | inhibition [2] | inhibition [3] | inhibition [4] | inhibition [5] | inhibition [6] | inhibition [7] | inhibition [8] | inhibition [9] | inhibition [10] | inhibition [11] | inhibition [12] | inhibition [13] | inhibition [14] | inhibition [15]
CN1CCN(c2ccc(-c3cnc4c(c3)N(Cc3cc(F)ccc3F)CCN4)cn2)CC1 | 58% | 96.7% | < 50% | < 50% | < 50% | < 50% | < 50% | < 50% | < 50% | < 50% | < 50% | < 50% | < 50% | < 50% | < 50%
CC(=O)N1CCN(c2cc(-c3cnc4c(c3)N(Cc3cc(Cl)ccc3C(F)(F)F)CCN4)ccn2)CC1 | 76% | 98% | 89% | < 50% | < 50% | < 50% | < 50% | < 50% | < 50% | < 50% | < 50% | < 50% | < 50% | < 50% | < 50%
CN1CCN(c2ccc(-c3cnc4c(c3)N(Cc3c(F)ccc(F)c3Cl)CCN4)cn2)CC1 | 72% | 97% | < 50% | < 50% | < 50% | < 50% | < 50% | < 50% | < 50% | < 50% | < 50% | < 50% | < 50% | < 50% | 77%
FC(F)(F)c1ccc(Cl)cc1CN1CCNc2ncc(-c3ccnc(N4CCNCC4)c3)cc21 | 79% | 99% | 92% | < 50% | < 50% | < 50% | < 50% | < 50% | 89% | < 50% | < 50% | < 50% | < 50% | < 50% | < 50%
CN1CCN(c2ccc(-c3cnc4c(c3)N(Cc3cc(Cl)ccc3Cl)CCN4)cn2)CC1 | 72% | 98% | < 50% | < 50% | < 50% | < 50% | < 50% | < 50% | < 50% | < 50% | < 50% | < 50% | < 50% | < 50% | < 50%
O=C(c1ccc(-c2cnc3c(c2)N(Cc2cc(Cl)ccc2C(F)(F)F)CCN3)cc1)N1CCC(N2CCCC2)CC1 | 73.6% | 83.4% | 96.9% | – | < 50% | – | – | < 50% | – | < 50% | < 50% | < 50% | < 50% | < 50% | –
O=C(O)c1ccc(-c2cnc3c(c2)N(Cc2cc(Cl)ccc2C(F)(F)F)CCN3)cc1 | 65% | < 50% | < 50% | – | < 50% | – | – | < 50% | – | < 50% | < 50% | < 50% | < 50% | < 50% | < 50%
CN1CCN(c2ccc(-c3cnc4c(c3)N(Cc3cc(Cl)ccc3C(F)(F)F)CCN4)cn2)CC1 | < 50% | 98% | < 50% | < 50% | < 50% | < 50% | < 50% | < 50% | < 50% | < 50% | < 50% | < 50% | < 50% | < 50% | < 50%
O=C(c1ccc(-c2cnc3c(c2)N(Cc2cc(Cl)ccc2C(F)(F)F)CCN3)cc1)N1CCCCC1 | < 50% | < 50% | < 50% | – | < 50% | – | – | < 50% | – | < 50% | < 50% | < 50% | < 50% | < 50% | –
COC1CCN(C(=O)c2ccc(-c3cnc4c(c3)N(Cc3cc(Cl)ccc3C(F)(F)F)CCN4)cc2)CC1 | < 50% | 85.6% | 79.5% | – | < 50% | – | – | < 50% | – | < 50% | < 50% | < 50% | < 50% | < 50% | –
